Bioassay records: PubChem BioAssay, The Scripps Research Institute Molecular Screening Center
Rows were chosen to be rich in hits. Some 3.5% of all compounds tested hit in one or more screens of this group.
rCAG RNA binder: binders of r(CAG) RNA repeats, primary screen, biochemical, fluorescence. 370,000 compounds, 1.3% hits. inhibition, % at 3 µM. r(CAG) RNA repeat, TO-PRO-1 dye displacement fluorescence;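 active = inhibition above the plate cutoff, the mean of all test compounds on that plate plus 3 SD, cut at about 35% in these data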;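 note: 0% = DMSO alone and 100% = 100 µM mitoxantrone as full dye displacement; higher means more dye released from RNA so lower well fluorescence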
mABHD4 FP: ABHD4 inhibitors, primary screen, biochemical, fluorescence polarization, mouse; (Lyso)-N-acylphosphatidylethanolamine lipase (Mus musculus), Q8VD66; AID 720543, 2013; 370,000 compounds, 0.54% hits; purified mABHD4, FP-Rh probe fluorescence polarization; inhibition, % at 8.92 µM;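 active = inhibition exceeding the mean over every tested compound plus 3 SD, cut at about 30% in these data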;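 note: 0% = plate median of compound wells and 100% = S159A mutant with DMSO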
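Test system: mABHD4 protein; Read-out basis: % inhibition; Incubation: 45 min + 60 min at 25 °C; Repeats: single replicate; Technique: fluorescence polarization with parallel and perpendicular emission, 525/598 nm; Compound: 8.92 µM, single dose; Benchmarks: full inhibition S159A mutant plus DMSO, zero as sample-well median.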
SIAE primary: human SIAE inhibitors, primary screen, biochemical, fluorescence polarization, FP-Rh probe, 1536-well HTS; Sialate O-acetylesterase (Homo sapiens), Q9HAT2; SIAE FP-Rh probe binding; inhibition, % at 9.66 µM; 370,000 compounds, 0.69% hits; AID 1053197, 2014;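 active = inhibition above a cutoff: mean of compounds within the control limits plus 3 SD of those, cut at about 17% in these data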;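 note: 0% = plate median of compound wells and 100% = probe without SIAE protein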
TCR CD3 inh: inhibitors of human TCR-CD3 interaction, primary screen, biochemical, fluorescence, TAMRA-labeled TCR probe. 360,000 compounds, 0.37% hits. inhibition, % at 9.4 µM. AID 651800, 2012. T-cell receptor (TCR); in the data active = inhibition above about 19%;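 note: recombinant mutant TCR 2C K166C tagged with TAMRA read by polarization; 0% = receptor in buffer alone and 100% = receptor with positive control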
PRMT1 inh: PRMT1 methyltransferase inhibitors, primary screen, biochemical, fluorescence polarization; Protein arginine N-methyltransferase 1 (Homo sapiens), Q99873; recombinant PRMT1, activity-based probe fluorescence polarization; inhibition, % at 2.79 µM; 370,000 compounds, 1.3% hits;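 active = inhibition above about 21% made by adding two undisclosed values, limit read from the data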
HTRA1 inh: HTRA1 serine protease inhibitors, primary screen, biochemical, fluorescence polarization, HTS; Q92743; recombinant HTRA1, FP-rhodamine activity-based probe; inhibition, % at 5.96 µM; 340,000 compounds, 0.5% hits; in the data active = inhibition above about 36%;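 note: 0% = enzyme with DMSO and 100% = wells lacking enzyme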
Target sequence (Q92743 whole entry, looked up): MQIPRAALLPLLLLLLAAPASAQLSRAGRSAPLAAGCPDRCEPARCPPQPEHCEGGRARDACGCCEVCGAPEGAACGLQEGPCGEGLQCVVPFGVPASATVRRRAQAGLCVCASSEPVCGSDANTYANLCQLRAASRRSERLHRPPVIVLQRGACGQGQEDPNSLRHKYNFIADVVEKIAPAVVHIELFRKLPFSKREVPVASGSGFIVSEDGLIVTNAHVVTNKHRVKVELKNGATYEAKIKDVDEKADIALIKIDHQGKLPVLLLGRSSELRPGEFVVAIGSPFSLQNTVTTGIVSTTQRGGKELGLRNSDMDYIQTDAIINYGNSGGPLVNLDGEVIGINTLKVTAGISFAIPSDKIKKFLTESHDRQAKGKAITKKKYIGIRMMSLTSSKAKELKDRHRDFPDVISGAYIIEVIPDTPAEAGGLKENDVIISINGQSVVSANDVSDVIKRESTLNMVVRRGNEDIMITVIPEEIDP
rCAG binder conf: small molecules binding CAG repeat RNA – biochemical, fluorescence, confirmation | shares compounds with rCAG RNA binder | AID 652065, 2013 | r(CAG) RNA repeat, TO-PRO-1 dye displacement fluorescence | 4,300 compounds, 70% hits | inhibition, % at 3 µM;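 active = inhibition above a per-plate cutoff, the mean inhibition of sample wells plus 3 SD, cut at about 35% in these data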;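 note: loss of TO-PRO-1 fluorescence as compound displaces dye from 1x1 AA loop RNA; 0% = DMSO only wells and 100% = 100 µM mitoxantrone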
DNA CAG counter: displacement of TO-PRO-1 from CAG DNA duplex, counter-screen for rCAG RNA repeat binder project, biochemical, fluorescence, TO-PRO-1 dye, d(CAG) DNA oligo. d(CAG) DNA oligo TO-PRO-1 dye displacement. AID 652068, 2013. shares compounds with rCAG RNA binder. inhibition, % at 3 µM. 4,300 compounds, 94% hits;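 active = inhibition above its plate's cutoff, the mean test-well inhibition plus 3 SD, cut at about 4.8% in these data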;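 note: 0% = DNA dye mix with DMSO and 100% = 100 µM mitoxantrone; hits displace the dye from DNA and so lower well fluorescence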
Active calls of the source: *; / = not tested or not shown.

SMILES	rCAG RNA binder	mABHD4 FP	SIAE primary	TCR CD3 inh	PRMT1 inh	HTRA1 inh	rCAG binder conf	DNA CAG counter
O=C(CSc1nc2ccccc2n1Cc1ccccc1Cl)N/N=C/c1ccccc1C(=O)O	39*	-1	-10	0	5	-29	54*	16*
CC(C)(C)c1ccc(Oc2ccc(NC(=O)C3CC=CCC3C(=O)O)cc2)cc1 (stereo unspecified)	35*	-6	7	2	0	-7	45*	12*
COc1ccc(NC(=O)CSc2nc3[nH]c(=O)[nH]c(=O)c3s2)cc1OC	6	9	2	7	3	12	/	/
N#Cc1c(NC(=O)/C=C/c2ccco2)sc2c1CCCC2	38*	-8	-3	6	14	-14	26	14*
CCCCCCCCN1C(=O)[C@@H](CC(=O)N2CCC(c3ccccc3)CC2)C[C@@]2(C(=O)OC)C1=C[C@H](COCc1ccccc1)O[C@@H]2C	7	-4	-1	/	-3	/	/	/
COc1ccc(C2CCCN2C(=S)Nc2cccc(Cl)c2)cc1OC (stereo unspecified)	0	-6	0	2	-8	-10	/	/
Cc1ccc(NC(=O)Cn2c(=O)oc3cc(S(=O)(=O)N4CCC(C)CC4)ccc32)cc1C	46*	-9	-22	2	2	-4	36*	15*
O=C(CSc1nnc(COc2ccccc2)n1-c1ccccc1)Nc1ccc(S(=O)(=O)Nc2nccs2)cc1	75*	-18	-12	/	-2	/	65*	28*
O=C(O)/C(=C\c1ccc(Cl)c([N+](=O)[O-])c1)c1ccc(S(=O)(=O)N2CCCCC2)s1	38*	7	10	7	5	-36	68*	29*
C=CCN1C(=O)[C@@H](CC(=O)N2CCOCC2)[C@]2(C(=O)OC)CCCCC=C12	1	-2	-3	/	-2	/	/	/
N=c1c(C(=O)NC2CCCCC2)cc2c(=O)n3ccccc3nc2n1Cc1ccccc1	4	9	1	-1	0	-5	/	/
O=C(CN(Cc1ccccc1)S(=O)(=O)c1ccc(Br)cc1)N/N=C/c1ccccc1C(=O)O	51*	-2	-5	5	1	-5	57*	15*
Cc1ccc(NC(=O)c2cccc(Oc3ccc([N+](=O)[O-])cc3)c2)c(C(=O)O)c1	85*	-64	-26	-4	0	-79	74*	38*
CCCCNC(=O)N1CCCC1C(=O)Nc1cccc(OC)c1 (stereo unspecified)	5	6	4	/	2	/	/	/
COc1cccc(OCc2cc(/C=N/Nc3ccc(C(=O)O)cc3)ccc2OC)c1	64*	34*	3	0	10	-61	74*	37*
CCN1CCCCC(NC(=O)Cc2ccccc2)C1=O (stereo unspecified)	-1	2	-2	/	1	/	/	/
CCOc1ccc(NC(=NCc2ccc3c(c2)OCO3)SC2CC(=O)N(c3ccc(C(=O)O)cc3)C2=O)cc1 (stereo unspecified)	78*	-58	-12	-5	3	-75	85*	54*
NC(=O)c1c(NC(=O)C2CCCO2)sc2c1CCC2 (stereo unspecified)	5	-1	-7	3	1	-6	/	/
O=C(Nc1ccc(S(=O)(=O)N2CCCc3ccccc32)cc1)C1CCCO1 (stereo unspecified)	/	/	/	/	/	-1	/	/
CC(=O)c1cc(-c2ccccc2)n(CC(=O)NCc2ccc(Cl)cc2)c1C	8	2	7	/	-2	/	/	/
N#C/C(=N\Nc1cccc(C(F)(F)F)c1)C(=O)c1ccsc1	76*	7	3	-4	3	-6	56*	18*
CCCCOc1cccc(C(=O)Nc2ccc(S(=O)(=O)Nc3nnc(CC)s3)cc2)c1	80*	-45	-13	-2	2	-64	73*	37*
COc1ccc(NS(=O)(=O)c2c(F)cccc2F)cc1S(=O)(=O)N1CCOCC1	9	7	7	-2	2	8	/	/
Cc1ccc(Oc2ccc(NS(=O)(=O)c3cccc(C(=O)O)c3)cc2)cc1	38*	-9	-3	3	-2	-12	38*	10*
Cc1[nH]c2ccccc2c1/C=N/NC(=O)c1ccccc1	2	-2	3	-5	0	2	/	/
SMILES	rCAG RNA binder	mABHD4 FP	SIAE primary	TCR CD3 inh	PRMT1 inh	HTRA1 inh	rCAG binder conf	DNA CAG counter
Cc1ccc(/C=C2\SC(=S)N(C(Cc3ccccc3)C(=O)O)C2=O)cc1 (stereo unspecified)	42*	2	16	-3	4	-25	80*	37*
COc1ccc(S(=O)(=O)C(C#N)c2nc3ccccc3nc2N2CCCC(C)C2)cc1 (stereo unspecified)	68*	-2	-2	-14	20	3	68*	35*
COC(=O)c1sc(N2C(=O)C(O)=C(C(=O)c3ccc(C)o3)C2c2cc(OC)ccc2OC)nc1C (stereo unspecified)	44*	-7	-2	-5	-1	-12	60*	18*
COP(=O)(O)C[C@@H]1CCc2cc(C)cc([C@H](CC(C)C)NC(=O)OCc3ccccc3)c2O1	26	-4	2	/	6	/	/	/
CC(C)N(Cc1cn(Cc2ccccc2)nn1)S(=O)(=O)c1ccc(F)cc1Br	-1	-1	4	/	-8	/	/	/
CCOc1ccccc1NC(=O)CSc1nc2nc(-c3cccs3)cc(C(F)(F)F)c2c(=O)[nH]1	70*	-84	-51	0	4	-37	79*	48*
CCCCc1cc(=O)oc2c(C)c(OCC(=O)N3CCCC3)ccc12	-6	4	4	4	-2	-3	/	/
